Results pooled from the literature.
Each line is one published result; the experiments were not run side by side.
Target: Serine/threonine-protein kinase 26 (STK26, Homo sapiens, UniProt Q9P289)

CCCCC(=O)Nc1ccc(-c2ccc3ncn(CCC)c(=O)c3c2)cn1 — remaining binding (binding, competition with immobilised ligand; 0.5 µM): 100%
Cc1cc(O)c(-c2ccc([C@@H](C)CN(C)C)cc2)c2c1[nH]c(=O)c1sccc12 — inhibition (enzyme activity, inhibitor; 0.1 µM): 19.3%
CO[C@@H]1[C@H](N(C)C(=O)c2ccccc2)C[C@H]2O[C@]1(C)n1c3ccccc3c3c4c(c5c6ccccc6n2c5c31)C(=O)NC4 — inhibition (enzyme activity, inhibitor; 1 µM): 47%
COc1ccc2[nH]c3c4[nH]c5ccc(OC)cc5c4c4c(c3c2c1)C(=O)NC4=O — remaining binding (binding, competition with immobilised ligand; 1 µM): 85%
C1=C/COCc2cc(ccc2OCCN2CCCC2)Nc2nccc(n2)-c2cccc(c2)COC/1 — remaining binding (binding; 0.1 µM): 74%
CC(C)S(=O)(=O)c1ccc2nccc(Nc3ccc4sc(C5CCCC5)nc4c3)c2c1 — activity vs control (enzyme activity, inhibitor; 1 µM): 84%
CN1CCN(C(=O)c2ccc(NC(=O)Nc3ccc(N(C)c4ccnc(Nc5ccc(CS(C)(=O)=O)cc5)n4)cc3)cc2)CC1 — remaining binding (binding, competition with immobilised ligand; 1 µM): 11%
CC#CC(=O)N1CCC[C@H]1c1nc(-c2ccc(C(=O)Nc3ccccn3)cc2)c2c(N)nccn12 — inhibition (enzyme activity, inhibitor; 1 µM): 0%
